Each structure is given as a SMILES string.

18 compounds from ChEMBL document CHEMBL1137731, “Cytotoxicity and TOP1-targeting activity of 8- and 9-amino derivatives of 5-butyl- and 5-(2-N,N-dimethylamino)ethyl-5H-dibenzo[c,h][1,6]naphthyridin-6-ones” (Eur J Med Chem, 2009) can be followed below.

Assay [1] in a line: Cytotoxicity against multidrug resistant human KBV1 cells overexpressing MDR1 by MTT method. Format: functional, cell-based. To be noted: KB-V1. (In general: Tetrazolium assays rely on reduction of a dye to a coloured formazan, in cell work by metabolically active cells.)
Assay [2] can be described thus: Cytotoxicity against human KB3-1 cells by MTT method. It counts as functional, cell-based. Particulars: KB 3-1.
The species entered for a further assay is Homo sapiens. Put plainly: Inhibition of human recombinant topoisomerase 1 expressed in Escherichia coli assessed as drug level causing 10% mediated DNA cleavage relative to topotecan. In outline:
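Recombinant human TOP1, expressed in E. coli as a T7-system fusion protein, was incubated with drug and 3′-end-labelled plasmid YepG for 30 min at room temperature. Reactions were stopped with SDS and proteinase K (1 h, 37 °C), alkali-denatured, and run on a neutral agarose gel. The read-out was the concentration giving 10% cleavage, expressed relative to topotecan set at 1.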

A further assay relates to P388. The assay can be described thus: Cytotoxicity against mouse P388 cells by MTT method. Format: functional, cell-based. The gist of the method:
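MTT assay with P388 mouse leukaemia cells grown in suspension at 37 °C, 5% CO2, in RPMI with 10% heat-inactivated FBS, 2 mM L-glutamine and penicillin/streptomycin. Cells were exposed continuously to varying drug concentrations for 4 days, with a drug-free control, and MTT was read at day 4. The IC50 came from at least two assays, each in six replicate wells.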

For another assay, the system named is RPMI8402 (human). Put plainly: Cytotoxicity against human RPMI8402 cells by MTT method. To be noted: RPMI-8402.
Assay [3] is described as follows: Cytotoxicity against multidrug resistant human KBH5.0 cells overexpressing BCRP by MTT method. Format: functional, cell-based. Particulars: KBH5.0 cell.

In general, IC50 refers to the concentration needed to halve the response being measured. High values mean lower potency, low ones higher potency. For `CCCCn1c(=O)c2ccc(NCCN(C)C)cc2c2cnc3cc4c(cc3c21)OCO4`, the IC50 in assay [1] worked out at 4500 nM; in assay [2], 3000 nM; in the assay with P388, 1800 nM; in the assay with RPMI8402 (human), 1800 nM; in assay [3], 3500 nM. In addition, the Activity in the assay listed under Homo sapiens is greater than 20.

As to `CCCCn1c(=O)c2cc([N+](=O)[O-])ccc2c2cnc3cc4c(cc3c21)OCO4`, the IC50 came to 300 nM in assay [1]; 400 nM in assay [2]; 150 nM in the assay with P388; 2400 nM with RPMI8402 (human); 500 nM in assay [3]. Besides, the Activity in the assay filed under Homo sapiens is greater than 10.

Regarding `CN(C)CCn1c(=O)c2ccc([N+](=O)[O-])cc2c2cnc3cc4c(cc3c21)OCO4`, the IC50 in assay [1] was determined as 4 nM; in assay [2], 5 nM; with P388, 5 nM; in the assay with RPMI8402 (human), 2 nM; in assay [3], 5 nM. In addition, the Activity in the assay filed under Homo sapiens turned out to be 0.1.

For `CCCCn1c(=O)c2ccc(NC(=O)CN(C)C)cc2c2cnc3cc4c(cc3c21)OCO4`, the IC50 in assay [1] turned out to be 2000 nM; in assay [2], 900 nM; in the assay with P388, 600 nM; in the assay with RPMI8402 (human) it was 300 nM; in assay [3] it was 1900 nM. In the assay filed under Homo sapiens, the Activity was greater than 20.

Turning to `CN(C)CCn1c(=O)c2cc([N+](=O)[O-])ccc2c2cnc3cc4c(cc3c21)OCO4`, the IC50 in assay [1] was found to be 25 nM; in assay [2], 26 nM; in the assay with P388 it was 9 nM; with RPMI8402 (human), 5 nM; in assay [3] it was 25 nM. The Activity in the assay filed under Homo sapiens turned out to be 0.2.

For the compound `CCCCn1c(=O)c2ccc([N+](=O)[O-])cc2c2cnc3cc4c(cc3c21)OCO4`, the IC50 in assay [1] stood at 850 nM; in assay [2], 310 nM; with P388, 700 nM; in the assay on RPMI8402 (human), 480 nM; in assay [3], 360 nM. For the same compound, the Activity in the assay filed under Homo sapiens was greater than 10.

With `CN(C)CCn1c(=O)c2cc(N)ccc2c2cnc3cc4c(cc3c21)OCO4`, the IC50 in assay [1] amounted to 280 nM; in assay [2], 230 nM; in the assay on P388, 40 nM; with RPMI8402 (human), 90 nM; in assay [3] it was 330 nM. The Activity in the assay filed under Homo sapiens amounted to 8.

With `CN(C)CCNc1ccc2c(=O)n(CCN(C)C)c3c4cc5c(cc4ncc3c2c1)OCO5`, the IC50 in assay [1] is 550 nM; in assay [2], 120 nM; in the assay on P388, 60 nM; in the assay on RPMI8402 (human) it was 850 nM; in assay [3], 320 nM. Moreover, in the assay listed under Homo sapiens, the Activity is greater than 20.

In the case of `CN(C)CCn1c(=O)c2cc(NC(=O)CN(C)C)ccc2c2cnc3cc4c(cc3c21)OCO4`, the IC50 in assay [1] is 600 nM; in assay [2], 180 nM; with P388, 100 nM; in the assay on RPMI8402 (human) it was 120 nM; in assay [3], 240 nM. Further, in the assay listed under Homo sapiens, the Activity was greater than 20.

With `CCCCn1c(=O)c2cc(NCCN(C)C)ccc2c2cnc3cc4c(cc3c21)OCO4`, the IC50 in assay [1] came to 3200 nM; in assay [2], 1700 nM; in the assay on P388 it was 780 nM; in the assay with RPMI8402 (human), 1570 nM; in assay [3], 1700 nM. The Activity in the assay listed under Homo sapiens was greater than 20.

In the case of `CN(C)CCn1c(=O)c2ccc(N)cc2c2cnc3cc4c(cc3c21)OCO4`, the IC50 in assay [1] worked out at 130 nM; in assay [2], 130 nM; in the assay with P388, 28 nM; in the assay on RPMI8402 (human) it was 33 nM; in assay [3], 150 nM. Moreover, the Activity in the assay listed under Homo sapiens was 0.5.

In the case of `CC[C@@]1(O)C(=O)OCc2c1cc1n(c2=O)Cc2cc3c(CN(C)C)c(O)ccc3nc2-1` [TOPOTECAN], the half-maximal inhibitory concentration (IC50) in assay [1] came out at 440 nM; in assay [2], 40 nM; in the assay on P388, 45 nM; in the assay with RPMI8402 (human), 21 nM; in assay [3] it was 440 nM.

With `CCCCn1c(=O)c2cc(NC(=O)CN(C)C)ccc2c2cnc3cc4c(cc3c21)OCO4`, the IC50 turned out to be 2600 nM in assay [1]; 1500 nM in assay [2]; 250 nM with P388; 330 nM in the assay on RPMI8402 (human); 1600 nM in assay [3]. Moreover, the Activity in the assay filed under Homo sapiens is greater than 20.

On to `CN(C)CCn1c(=O)c2ccc(NC(=O)CN(C)C)cc2c2cnc3cc4c(cc3c21)OCO4`, for which the IC50 in assay [1] worked out at 190 nM; in assay [2] it was 36 nM; in the assay with P388, 35 nM; in the assay on RPMI8402 (human), 35 nM; in assay [3], 120 nM. Moreover, the Activity in the assay listed under Homo sapiens is greater than 20.

As to `CN(C)CCNc1ccc2c(c1)c(=O)n(CCN(C)C)c1c3cc4c(cc3ncc21)OCO4`, the IC50 stood at 410 nM in assay [1]; 50 nM in assay [2]; 40 nM in the assay with P388; 120 nM in the assay with RPMI8402 (human); 300 nM in assay [3]. Moreover, the Activity in the assay listed under Homo sapiens was greater than 20.

`CCCCn1c(=O)c2ccc(N)cc2c2cnc3cc4c(cc3c21)OCO4`: the half-maximal inhibitory concentration (IC50) came to 2500 nM in assay [1]; 5800 nM in assay [2]; 6000 nM in the assay on P388; 3500 nM with RPMI8402 (human); 3500 nM in assay [3]. The Activity in the assay filed under Homo sapiens is greater than 20.

`CCCCn1c(=O)c2cc(N)ccc2c2cnc3cc4c(cc3c21)OCO4`: the 50% inhibitory concentration (IC50) in assay [1] worked out at 2500 nM; in assay [2], 3200 nM; in the assay with P388, 280 nM; with RPMI8402 (human), 1250 nM; in assay [3], 3500 nM. For the same compound, the Activity in the assay filed under Homo sapiens is greater than 20.

`CC[C@@]1(O)C(=O)OCc2c1cc1n(c2=O)Cc2cc3ccccc3nc2-1` [CAMPTOTHECIN]: the Activity in the assay filed under Homo sapiens worked out at 0.2. Moreover, the IC50 was found to be 14 nM in the assay on P388 and 6 nM in the assay on RPMI8402 (human).
